{"source": "ChEMBL document CHEMBL4325893", "about": "“Synthesis and antibacterial profiles of targeted triclosan derivatives” (2019)", "key": {"Escherichia coli [1]": {"test_system": "Escherichia coli", "assay": "Antibacterial activity against Escherichia coli ATCC 35218 after 18 hrs", "format": "functional", "details": "ATCC 35218, 18 h", "summary_of_the_method": "(§1)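 Broth microdilution in Nutrient Broth No. 2; stocks in ethanol diluted to 0.01–128 µg/ml (triclosan) or 0.25–256 µg/ml (glycosides). Overnight 37 °C NB2 cultures diluted 1 in 10^4 in saline and added to the dilutions. Incubation at 37 °C with agitation, OD read every 15 min; MIC is the lowest concentration preventing any OD rise after 18 h.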"}, "Aeromonas hydrophila": {"test_system": "Aeromonas hydrophila", "assay": "Antibacterial activity against Aeromonas hydrophila OCC 778 after 18 hrs", "format": "functional", "details": "OCC 778, 18 h", "summary_of_the_method": "as §1"}, "[2]": {"test_system": "Staphylococcus saprophyticus", "assay": "Antibacterial activity against Staphylococcus saprophyticus ATCC 15305 after 18 hrs", "format": "functional", "details": "ATCC 15305, 18 h", "summary_of_the_method": "(§2)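 Broth microdilution in Nutrient Broth No. 2. Ethanol stocks were diluted in broth to 0.01–128 µg/ml for triclosan and 0.25–256 µg/ml for glycosides. Overnight 37°C NB2 cultures were diluted 1 in 10^4 in saline and added to the wells. Plates were incubated at 37°C with OD read every 15 min after agitation. MIC was the lowest concentration giving no OD increase at 18 h.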"}, "[3]": {"test_system": "Staphylococcus haemolyticus", "assay": "Antibacterial activity against Staphylococcus haemolyticus OCC 2223 after 18 hrs", "format": "functional", "details": "OCC 2223, 18 h", "summary_of_the_method": "as §2"}, "Klebsiella pneumoniae [4]": {"test_system": "Klebsiella pneumoniae", "assay": "Antibacterial activity against Klebsiella pneumoniae ATCC 10031 after 18 hrs", "format": "functional", "details": "ATCC 10031, 18 h", "summary_of_the_method": "as §1"}, "Klebsiella aerogenes [5]": {"test_system": "Klebsiella aerogenes", "assay": "Antibacterial activity against Klebsiella aerogenes NCTC 8167 after 18 hrs", "format": "functional", "details": "NCTC 8167, 18 h", "summary_of_the_method": "as §1"}, "Streptococcus pyogenes": {"test_system": "Streptococcus pyogenes", "assay": "Antibacterial activity against Streptococcus pyogenes ATCC 19615 after 18 hrs", "format": "functional", "details": "ATCC 19615, 18 h", "summary_of_the_method": "as §2"}, "[6]": {"assay": "Antibacterial activity against Salmonella enterica subspecies enterica serotype Arizonae OCC 706 after 18 hrs", "format": "functional, Salmonella enterica subsp. enterica serovar Arizonae", "details": "OCC 706, 18 h", "summary_of_the_method": "as §1"}, "Hafnia alvei": {"test_system": "Hafnia alvei", "assay": "Antibacterial activity against Hafnia alvei 13337 after 18 hrs", "format": "functional", "details": "Hafnia alvei, 13337, 18 h", "summary_of_the_method": "as §1"}, "Enterococcus faecium": {"test_system": "Enterococcus faecium", "assay": "Antibacterial activity against Enterococcus faecium ATCC 19434 after 18 hrs", "format": "functional", "details": "ATCC 19434, 18 h", "summary_of_the_method": "as §1"}, "Citrobacter freundii": {"test_system": "Citrobacter freundii", "assay": "Antibacterial activity against Citrobacter freundii OCC 851 after 18 hrs", "format": "functional", "details": "OCC 851, 18 h", "summary_of_the_method": "as §1"}, "[7]": {"test_system": "Staphylococcus epidermidis", "assay": "Antibacterial activity against Staphylococcus epidermidis 155 after 18 hrs", "format": "functional", "details": "Staphylococcus epidermidis, 155, 18 h", "summary_of_the_method": "as §1"}, "Streptococcus pneumoniae [8]": {"test_system": "Streptococcus pneumoniae", "assay": "Antibacterial activity against Streptococcus pneumoniae 6305 after 18 hrs", "format": "functional", "details": "Streptococcus pneumoniae, 6305, 18 h", "summary_of_the_method": "as §2"}, "Streptococcus pneumoniae [9]": {"test_system": "Streptococcus pneumoniae", "assay": "Antibacterial activity against Streptococcus pneumoniae ATCC 49619 after 18 hrs", "format": "functional", "details": "ATCC 49619, 18 h", "summary_of_the_method": "as §2"}, "Salmonella typhimurium": {"test_system": "Salmonella typhimurium", "assay": "Antibacterial activity against Salmonella enterica subspecies enterica serotype typhimurium ATCC 14028 after 18 hrs", "format": "functional, Salmonella enterica subsp. enterica serovar Typhimurium", "details": "ATCC 14028, 18 h", "summary_of_the_method": "as §1"}, "Escherichia coli [10]": {"test_system": "Escherichia coli", "assay": "Antibacterial activity against Escherichia coli ATCC 10536 after 18 hrs", "format": "functional", "details": "ATCC 10536, 18 h", "summary_of_the_method": "as §1"}, "Klebsiella pneumoniae [11]": {"test_system": "Klebsiella pneumoniae", "assay": "Antibacterial activity against Klebsiella pneumoniae ATCC 13883 after 18 hrs", "format": "functional", "details": "ATCC 13883, 18 h", "summary_of_the_method": "as §1"}, "Streptococcus viridans": {"test_system": "Streptococcus viridans", "assay": "Antibacterial activity against Streptococcus viridans OCC 234 after 18 hrs", "format": "functional", "details": "OCC 234, 18 h", "summary_of_the_method": "as §2"}, "Escherichia coli [12]": {"test_system": "Escherichia coli", "assay": "Antibacterial activity against Escherichia coli 700728 after 18 hrs", "format": "functional", "details": "Escherichia coli, 700728, 18 h", "summary_of_the_method": "as §1"}, "Staphylococcus aureus [13]": {"test_system": "Staphylococcus aureus", "assay": "Antibacterial activity against Staphylococcus aureus ATCC 25923 after 18 hrs", "format": "functional", "details": "ATCC 25923, 18 h", "summary_of_the_method": "as §1"}, "Escherichia coli [14]": {"test_system": "Escherichia coli", "assay": "Antibacterial activity against Escherichia coli ATCC 25922 after 18 hrs", "format": "functional", "details": "ATCC 25922, 18 h", "summary_of_the_method": "as §1"}, "Bacillus subtilis": {"test_system": "Bacillus subtilis", "assay": "Antibacterial activity against Bacillus subtilis NCTC 10073 after 18 hrs", "format": "functional", "details": "NCTC 10073, 18 h", "summary_of_the_method": "as §1"}, "Staphylococcus aureus [15]": {"test_system": "Staphylococcus aureus", "assay": "Antibacterial activity against Staphylococcus aureus NCTC 13758 after 18 hrs", "format": "functional", "details": "NCTC 13758, 18 h", "summary_of_the_method": "as §1"}, "Salmonella enteritidis": {"test_system": "Salmonella enteritidis", "assay": "Antibacterial activity against Salmonella enterica subspecies enterica serotype Enteritidis 13076 after 18 hrs", "format": "functional, Salmonella enterica subsp. enterica serovar Enteritidis", "details": "Salmonella enterica, 13076, 18 h", "summary_of_the_method": "as §1"}, "Proteus mirabilis": {"test_system": "Proteus mirabilis", "assay": "Antibacterial activity against Proteus mirabilis ATCC 12453 after 18 hrs", "format": "functional", "details": "ATCC 12453, 18 h", "summary_of_the_method": "as §1"}, "Staphylococcus aureus [16]": {"test_system": "Staphylococcus aureus", "assay": "Antibacterial activity against Staphylococcus aureus OCC 104 after 18 hrs", "format": "functional", "details": "OCC 104, 18 h", "summary_of_the_method": "as §1"}, "Staphylococcus aureus [17]": {"test_system": "Staphylococcus aureus", "assay": "Antibacterial activity against Staphylococcus aureus ATCC 6538 after 18 hrs", "format": "functional", "details": "ATCC 6538, 18 h", "summary_of_the_method": "as §1"}, "Klebsiella aerogenes [18]": {"test_system": "Klebsiella aerogenes", "assay": "Antibacterial activity against Enterobacter aerogenes ATCC 13048 after 18 hrs", "format": "functional", "details": "ATCC 13048, 18 h", "summary_of_the_method": "as §1"}, "Serratia marcescens": {"test_system": "Serratia marcescens", "assay": "Antibacterial activity against Serratia marcescens OCC 217 after 18 hrs", "format": "functional", "details": "OCC 217, 18 h", "summary_of_the_method": "as §1"}}, "data": [{"smiles": "OC[C@H]1O[C@H](Oc2cc(Cl)ccc2Oc2ccc(Cl)cc2Cl)[C@H](O)[C@@H](O)[C@H]1O", "values": [{"measurement": "MIC", "setting": "Escherichia coli [1]", "value": "16 to 64", "unit": "µg/mL"}, {"measurement": "MIC", "setting": "Aeromonas hydrophila", "value": "> 256", "unit": "µg/mL"}, {"measurement": "MIC", "setting": "[2]", "value": 64, "unit": "µg/mL"}, {"measurement": "MIC", "setting": "[3]", "value": 16, "unit": "µg/mL"}, {"measurement": "MIC", "setting": "Klebsiella pneumoniae [4]", "value": 1, "unit": "µg/mL"}, {"measurement": "MIC", "setting": "Klebsiella aerogenes [5]", "value": 32, "unit": "µg/mL"}, {"measurement": "MIC", "setting": "Streptococcus pyogenes", "value": 256, "unit": "µg/mL"}, {"measurement": "MIC", "setting": "[6]", "value": "32 to 64", "unit": "µg/mL"}, {"measurement": "MIC", "setting": "Hafnia alvei", "value": 16, "unit": "µg/mL"}, {"measurement": "MIC", "setting": "Enterococcus faecium", "value": "> 256", "unit": "µg/mL"}, {"measurement": "MIC", "setting": "Citrobacter freundii", "value": 64, "unit": "µg/mL"}, {"measurement": "MIC", "setting": "[7]", "value": "8 to 32", "unit": "µg/mL"}, {"measurement": "MIC", "setting": "Streptococcus pneumoniae [8]", "value": 128, "unit": "µg/mL"}, {"measurement": "MIC", "setting": "Streptococcus pneumoniae [9]", "value": 128, "unit": "µg/mL"}, {"measurement": "MIC", "setting": "Salmonella typhimurium", "value": "32 to 64", "unit": "µg/mL"}, {"measurement": "MIC", "setting": "Escherichia coli [10]", "value": "16 to 64", "unit": "µg/mL"}, {"measurement": "MIC", "setting": "Klebsiella pneumoniae [11]", "value": 1, "unit": "µg/mL"}, {"measurement": "MIC", "setting": "Streptococcus viridans", "value": "> 256", "unit": "µg/mL"}, {"measurement": "MIC", "setting": "Escherichia coli [12]", "value": "16 to 64", "unit": "µg/mL"}, {"measurement": "MIC", "setting": "Staphylococcus aureus [13]", "value": "8 to 16", "unit": "µg/mL"}, {"measurement": "MIC", "setting": "Escherichia coli [14]", "value": "16 to 64", "unit": "µg/mL"}, {"measurement": "MIC", "setting": "Bacillus subtilis", "value": 256, "unit": "µg/mL"}, {"measurement": "MIC", "setting": "Staphylococcus aureus [15]", "value": "8 to 16", "unit": "µg/mL"}, {"measurement": "MIC", "setting": "Salmonella enteritidis", "value": "32 to 64", "unit": "µg/mL"}, {"measurement": "MIC", "setting": "Proteus mirabilis", "value": 32, "unit": "µg/mL"}, {"measurement": "MIC", "setting": "Staphylococcus aureus [16]", "value": "8 to 16", "unit": "µg/mL"}, {"measurement": "MIC", "setting": "Staphylococcus aureus [17]", "value": "8 to 16", "unit": "µg/mL"}, {"measurement": "MIC", "setting": "Klebsiella aerogenes [18]", "value": 128, "unit": "µg/mL"}, {"measurement": "MIC", "setting": "Serratia marcescens", "value": "> 256", "unit": "µg/mL"}]}]}
